Experiment [1] addresses T1, Tyrosine-protein phosphatase non-receptor type 1 (Homo sapiens, UniProt P18031).
T1 sequence (P18031 whole entry): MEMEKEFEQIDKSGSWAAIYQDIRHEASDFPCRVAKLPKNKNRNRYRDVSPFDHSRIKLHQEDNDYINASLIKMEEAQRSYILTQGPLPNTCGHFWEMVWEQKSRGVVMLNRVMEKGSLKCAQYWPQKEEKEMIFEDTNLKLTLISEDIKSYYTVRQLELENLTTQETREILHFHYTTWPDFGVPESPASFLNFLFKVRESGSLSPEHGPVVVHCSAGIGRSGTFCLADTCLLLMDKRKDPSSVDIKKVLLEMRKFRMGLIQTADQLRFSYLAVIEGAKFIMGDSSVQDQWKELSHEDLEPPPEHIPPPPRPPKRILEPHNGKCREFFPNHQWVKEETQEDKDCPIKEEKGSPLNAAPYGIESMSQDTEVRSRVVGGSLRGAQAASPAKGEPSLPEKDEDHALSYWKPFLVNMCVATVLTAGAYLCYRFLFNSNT

Experiment [2] deals with T2, Tyrosine-protein phosphatase non-receptor type 2 (Homo sapiens, UniProt P17706).
T2 sequence (P17706 whole entry): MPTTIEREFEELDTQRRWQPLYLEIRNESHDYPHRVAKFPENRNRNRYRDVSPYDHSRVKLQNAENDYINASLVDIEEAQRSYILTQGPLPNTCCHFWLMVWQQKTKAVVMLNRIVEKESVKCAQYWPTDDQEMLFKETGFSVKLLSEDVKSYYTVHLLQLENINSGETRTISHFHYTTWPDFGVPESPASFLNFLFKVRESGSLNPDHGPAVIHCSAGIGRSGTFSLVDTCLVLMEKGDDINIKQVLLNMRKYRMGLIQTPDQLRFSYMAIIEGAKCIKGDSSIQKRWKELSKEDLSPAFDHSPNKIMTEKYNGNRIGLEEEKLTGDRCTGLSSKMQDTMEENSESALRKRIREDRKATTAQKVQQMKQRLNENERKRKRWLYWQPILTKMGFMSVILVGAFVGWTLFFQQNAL
Description: Inhibition of human recombinant TCPTP after 30 mins by spectrophotometry. In short, it runs like this:
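In-house human recombinant enzyme (40 ng) was preincubated with inhibitor (1% DMSO) for 10 min at 37 °C in 25 mM Hepes pH 7.0 containing 3 mM DTT, 0.15 M NaCl, 1 mM EDTA and 0.01% NP-40. Reaction was started with 2.5 mM pNPP and followed at 405 nm for 30 min at 37 °C, then quenched with NaOH. Activity came from a p-nitrophenol standard curve.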

For experiment [3], the target named is Receptor-type tyrosine-protein phosphatase F (Homo sapiens, UniProt P10586).
Experiment [4] concerns Mus musculus. Description: Antidiabetic activity in ob/ob mouse assessed as whole blood glucose at 10 mg/kg, ip measured on day 10 (reference value: 138 +/- 8 mg/dL). The experiment is classed as functional. The following applies: route intraperitoneal.
Experiment [5] deals with Mus musculus. As to the kind of experiment: Antidiabetic activity in ob/ob mouse assessed as fasting plasma glucose at 10 mg/kg, ip measured on day 14 (RVb = 194 +/- 17 mg/dL). The experiment is classed as functional. The following applies: route intraperitoneal.
Experiment [6] has as its system Mus musculus. Description: Antidiabetic activity in ob/ob mouse assessed as fasting plasma glucose at 10 mg/kg measured on day 14 (RVb = 194 +/- 17 mg/dL).
In experiment [7] the test system is Mus musculus. Description: Antidiabetic activity in ob/ob mouse assessed as plasma cholesterol level at 10 mg/kg, ip measured on day 14 (RVb = 193 +/- 4 mg/dL). The experiment is classed as functional. The following applies: route intraperitoneal.
The species named for experiment [8] is Mus musculus. The following applies: Plasma, 10 mg/kg.
The species entered for experiment [9] is Mus musculus. As to conditions: 10 mg/kg.
The species named for experiment [10] is Mus musculus. As to conditions: Blood, 10 mg/kg.
Experiment [11] concerns Mus musculus. Description: Antidiabetic activity in ob/ob mouse assessed as decrease in body weight at 10 mg/kg, po measured on day 15. The experiment is classed as functional, organism-based. Set-up: dose 10 mg/kg.
In experiment [12] the test system is Mus musculus. As to the kind of experiment: Antidiabetic activity in ob/ob mouse assessed as whole blood glucose at 10 mg/kg, po measured on day 10 (reference value: 139 +/- 8 mg/dL).
Experiment [13] relates to Mus musculus. As to the kind of experiment: Antidiabetic activity in ob/ob mouse assessed as reduction in fed-state whole blood glucose at 10 mg/kg, po measured on day 7. The experiment is classed as functional, organism-based. Details: dose 10 mg/kg.

The values that follow come from ChEMBL document CHEMBL1240470, “Synthesis and evaluation of some novel dibenzo[b,d]furan carboxylic acids as potential anti-diabetic agents” (Eur J Med Chem, 2010).

The structures appear in SMILES notation. Calls of active or inactive are those of the source. The calls are words filed in the database; no cut-off is given here.

Receptor-type tyrosine-protein phosphatase F, sequence (P10586 whole entry): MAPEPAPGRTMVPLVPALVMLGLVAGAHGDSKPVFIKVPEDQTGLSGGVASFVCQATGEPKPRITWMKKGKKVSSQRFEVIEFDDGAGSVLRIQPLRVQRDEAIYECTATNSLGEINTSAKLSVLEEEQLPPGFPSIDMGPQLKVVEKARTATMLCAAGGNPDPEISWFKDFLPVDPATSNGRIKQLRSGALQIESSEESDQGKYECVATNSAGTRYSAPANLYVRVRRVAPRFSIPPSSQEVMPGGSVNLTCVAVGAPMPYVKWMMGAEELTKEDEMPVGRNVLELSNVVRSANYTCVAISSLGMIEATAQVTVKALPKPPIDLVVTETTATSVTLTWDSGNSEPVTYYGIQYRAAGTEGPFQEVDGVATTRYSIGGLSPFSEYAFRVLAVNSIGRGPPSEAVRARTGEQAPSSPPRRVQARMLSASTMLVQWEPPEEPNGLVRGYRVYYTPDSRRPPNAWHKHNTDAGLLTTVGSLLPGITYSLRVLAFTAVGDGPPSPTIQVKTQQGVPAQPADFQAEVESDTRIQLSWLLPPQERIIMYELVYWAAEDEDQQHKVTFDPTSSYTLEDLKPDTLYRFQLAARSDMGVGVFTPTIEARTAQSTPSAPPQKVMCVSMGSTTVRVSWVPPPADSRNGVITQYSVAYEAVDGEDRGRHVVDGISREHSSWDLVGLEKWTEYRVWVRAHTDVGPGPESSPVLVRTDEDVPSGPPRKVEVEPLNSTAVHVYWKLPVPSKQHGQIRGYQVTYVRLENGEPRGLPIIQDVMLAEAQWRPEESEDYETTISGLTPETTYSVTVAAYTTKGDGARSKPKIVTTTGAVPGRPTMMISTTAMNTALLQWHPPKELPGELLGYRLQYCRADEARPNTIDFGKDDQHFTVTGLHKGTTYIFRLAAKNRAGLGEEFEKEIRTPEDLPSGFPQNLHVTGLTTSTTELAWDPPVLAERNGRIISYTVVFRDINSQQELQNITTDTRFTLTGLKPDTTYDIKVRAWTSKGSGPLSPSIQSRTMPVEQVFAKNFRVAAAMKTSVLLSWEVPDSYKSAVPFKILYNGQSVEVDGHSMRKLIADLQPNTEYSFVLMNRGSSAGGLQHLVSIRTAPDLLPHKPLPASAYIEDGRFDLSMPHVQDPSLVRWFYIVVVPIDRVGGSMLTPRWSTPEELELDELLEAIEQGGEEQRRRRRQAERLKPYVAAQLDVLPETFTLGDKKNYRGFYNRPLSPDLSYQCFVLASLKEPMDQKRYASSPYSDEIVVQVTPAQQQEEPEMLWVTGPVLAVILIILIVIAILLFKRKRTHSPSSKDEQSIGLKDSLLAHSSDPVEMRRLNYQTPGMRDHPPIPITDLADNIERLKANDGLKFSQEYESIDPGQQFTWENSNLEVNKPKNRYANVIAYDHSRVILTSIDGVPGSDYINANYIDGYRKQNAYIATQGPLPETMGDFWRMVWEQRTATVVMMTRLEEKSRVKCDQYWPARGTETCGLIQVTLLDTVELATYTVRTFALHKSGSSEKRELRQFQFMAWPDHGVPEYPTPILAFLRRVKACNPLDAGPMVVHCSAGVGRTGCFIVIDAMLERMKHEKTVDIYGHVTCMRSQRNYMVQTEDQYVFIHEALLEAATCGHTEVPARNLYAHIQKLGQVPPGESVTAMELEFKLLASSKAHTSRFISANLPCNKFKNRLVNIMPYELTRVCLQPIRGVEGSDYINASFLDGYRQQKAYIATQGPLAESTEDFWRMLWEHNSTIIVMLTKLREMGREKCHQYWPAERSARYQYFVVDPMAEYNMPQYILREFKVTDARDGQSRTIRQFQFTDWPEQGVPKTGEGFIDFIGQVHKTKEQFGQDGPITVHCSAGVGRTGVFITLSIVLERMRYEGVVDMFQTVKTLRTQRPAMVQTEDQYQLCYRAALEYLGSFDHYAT

Turning to `O=C(O)c1cccc2c1oc1ccc(-c3csc(-c4ccc(N5CCOCC5)cc4)n3)cc12`, the concentration for half-maximal inhibition (IC50) in experiment [1] came to 280 nM; in experiment [2], 1630 nM; in experiment [3], 2940 nM.
Regarding `O=C(O)c1cccc2c1oc1ccc(-c3csc(-c4ccc(N5CCCC5)cc4)n3)cc12`, the Activity came out at 93 mg/dL in the experiment with Mus musculus [4], 93 mg/dL with Mus musculus [5], 124 mg/dL in the experiment with Mus musculus [6] and 138 mg/dL in the experiment on Mus musculus [7]. For the same compound, the IC50 in experiment [1] came to 82 nM; in experiment [2], 1660 nM; in [3] it was 2990 nM. The inhibition entry in the experiment listed under Mus musculus [8] is “inactive”. Besides, the inhibition result in the experiment filed under Mus musculus [9] and in the experiment listed under Mus musculus [10] was “Active” throughout.
With `CN(C)c1ccc(-c2nc(-c3ccc4oc5c(C(=O)O)cccc5c4c3)cs2)cc1`, the IC50 in experiment [1] is 257 nM; in experiment [2], 961 nM; in experiment [3], 3750 nM.
For `O=C(O)c1cccc2c1oc1ccc(-c3csc(-c4cccc(I)c4)n3)cc12` the same measures were 425 nM, 1620 nM and 2100 nM.
On to `Cc1nc(-c2ccc(Cl)cc2)sc1OCCc1cc(C(O)(C(=O)O)C(F)(F)F)ccc1OCc1ccccc1` (stereo unspecified), for which the IC50 in experiment [1] came out at 3200 nM.
As to `CC1CN(c2ccc(-c3nc(-c4ccc5oc6c(C(=O)O)cccc6c5c4)cs3)cc2)CC(C)O1` (stereo unspecified), the IC50 in [1] turned out to be 187 nM; in experiment [2], 1430 nM; in experiment [3] it was 2140 nM.
On the same counts, the results for `O=C(O)c1cccc2c1oc1ccc(-c3csc(-c4cc(Br)c(C(=O)[C@H](Cc5ccccc5)C(=O)O)c(Br)c4)n3)cc12` are 177 nM, 3140 nM and 3570 nM.
For `O=C(O)c1cccc2c1oc1ccc(-c3csc(-c4ccc(N5CCCCC5)cc4)n3)cc12` the same measures were 121 nM, 2070 nM and 2070 nM.
As for `CCc1cc(C[C@H]2NC(=O)CN(CCCCOc3cccc(O)c3C(=O)OC)C2=O)ccc1N(C(=O)C(=O)O)c1ccccc1C(=O)O` [OXALYLAMINOBENZOIC ACID], the 50% inhibitory concentration (IC50) in experiment [1] stood at 38 nM; in [2], 136 nM; in experiment [3], 410 nM. The Ki in experiment [1] came to 18 nM; in experiment [2] it was 65 nM.
In the case of `O=C(O)c1ccc(-c2nc(-c3ccc4oc5c(C(=O)O)cccc5c4c3)cs2)cc1`, the half-maximal inhibitory concentration (IC50) in experiment [1] was found to be 388 nM; in experiment [2], 2100 nM; in experiment [3], 3250 nM.
`Nc1ccc(-c2nc(-c3ccc4oc5c(C(=O)O)cccc5c4c3)cs2)cc1`: the IC50 in experiment [1] was 185 nM; in experiment [2], 693 nM.
Consider `O=C(O)/C=C/c1cccc(-c2nc(-c3ccc4oc5c(C(=O)O)cccc5c4c3)cs2)c1`, for which the IC50 in [1] came to 551 nM; in [2], 794 nM; in [3] it was 2070 nM.
For `O=C(O)c1cccc2c1oc1ccc(-c3csc(-c4ccc([N+](=O)[O-])cc4)n3)cc12` the same measures were 201 nM, 348 nM and 2870 nM.
Turning to `O=C(O)/C=C/c1ccc(-c2nc(-c3ccc4oc5c(C(=O)O)cccc5c4c3)cs2)cc1`, the IC50 amounted to 620 nM in experiment [1], 983 nM in experiment [2] and 1980 nM in [3].
On the same counts, the results for `Cc1ccc(-c2nc(-c3ccc4oc5c(C(=O)O)cccc5c4c3)cs2)cc1` are 515 nM, 730 nM and 1320 nM.
In the case of `O=C(O)c1cccc2c1oc1ccc(-c3csc(-c4ccc(I)cc4)n3)cc12`, the results for the IC50 in experiment [1] and in experiment [2] were 395 nM and 1870 nM, respectively.
For the compound `CN(CCOc1ccc(CC2SC(=O)NC2=O)cc1)c1ccccn1.O=C(O)/C=C\C(=O)O` (stereo unspecified) [ROSIGLITAZONE MALEATE], the inhibition entry in the experiment with Mus musculus [11] is “inactive”. Besides, in the experiment with Mus musculus [12], the Activity was 90 mg/dL. For the same compound, the inhibition entry in the experiment with Mus musculus [13] is “Active”.

What is called IC50 is the concentration needed to halve the response being measured. Usually Ki stands for a measure of affinity in units of concentration, obtained from inhibition or displacement.
